Laboratory results from article PMC3329872 (Bioorganic & medicinal chemistry letters, 2012).
“And” between values parts separate entries of the source, which are not always exact repeats. Identical values can stand only once. “Also recorded” adds a separate entry of the source. Like-named read-outs stand apart in the source and are kept apart here.

Columns and labels:
trypsin = biological target: T1, trypsin (Bos taurus, UniProt P00760); experiment: Trypsin enzymatic inhibition assay; assay type: biochemical
T1 sequence (P00760 24-246): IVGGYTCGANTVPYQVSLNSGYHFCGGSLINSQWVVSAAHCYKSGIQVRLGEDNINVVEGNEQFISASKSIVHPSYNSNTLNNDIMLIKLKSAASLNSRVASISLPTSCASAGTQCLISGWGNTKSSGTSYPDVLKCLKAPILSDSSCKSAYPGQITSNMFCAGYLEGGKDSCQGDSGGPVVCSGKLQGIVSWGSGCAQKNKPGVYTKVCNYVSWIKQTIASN
Summary of the method: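 Chromogenic substrate level was chosen from the Km determination. Rate of absorbance change at 405 nm was recorded immediately after enzyme addition. Velocities at various inhibitor concentrations were fitted to a 4-parameter logistic equation.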

U87 glioma cells = experiment: Cell death assay: lactate dehydrogenase; assay type: cell-based; settings: LDH assay, human U87 glioma cells; concentration and time given in the cell
Summary of the method: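 U87 glioma cells plated at ten thousand per well and exposed to test compound for 24–48 h at 37°C, 5% CO2. Cell death read as cytosolic LDH released from dying cells, measured with a commercial LDH kit per the manufacturer's protocol.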

plasmin [1] = biological target: T2, plasmin (Homo sapiens, UniProt P00747); experiment: Plasmin enzymatic inhibition assay; assay type: biochemical
tPA = tPA (Homo sapiens, UniProt P00750); settings: read-out: tPA IC50; cited from earlier work
plasmin [2] = biological target: T2, plasmin; settings: read-out: plasmin IC50; cited from earlier work
[3] = system: human malignant glioma cells; settings: cited from earlier work
[4] = read-out: Plasmin IC50, 22°C, pH 7.4, substrate tosyl-Gly-Pro-Lys-pNA

T2 sequence (P00747 581-810 limits assumed, species assumed): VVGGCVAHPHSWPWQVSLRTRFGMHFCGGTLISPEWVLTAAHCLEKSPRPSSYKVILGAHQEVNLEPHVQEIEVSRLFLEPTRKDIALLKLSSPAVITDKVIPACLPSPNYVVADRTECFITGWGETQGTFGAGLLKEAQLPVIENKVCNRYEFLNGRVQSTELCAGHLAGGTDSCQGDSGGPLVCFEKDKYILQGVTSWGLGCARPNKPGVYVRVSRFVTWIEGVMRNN
T2 sequence (P00747 97-580 partner limits assumed, species assumed): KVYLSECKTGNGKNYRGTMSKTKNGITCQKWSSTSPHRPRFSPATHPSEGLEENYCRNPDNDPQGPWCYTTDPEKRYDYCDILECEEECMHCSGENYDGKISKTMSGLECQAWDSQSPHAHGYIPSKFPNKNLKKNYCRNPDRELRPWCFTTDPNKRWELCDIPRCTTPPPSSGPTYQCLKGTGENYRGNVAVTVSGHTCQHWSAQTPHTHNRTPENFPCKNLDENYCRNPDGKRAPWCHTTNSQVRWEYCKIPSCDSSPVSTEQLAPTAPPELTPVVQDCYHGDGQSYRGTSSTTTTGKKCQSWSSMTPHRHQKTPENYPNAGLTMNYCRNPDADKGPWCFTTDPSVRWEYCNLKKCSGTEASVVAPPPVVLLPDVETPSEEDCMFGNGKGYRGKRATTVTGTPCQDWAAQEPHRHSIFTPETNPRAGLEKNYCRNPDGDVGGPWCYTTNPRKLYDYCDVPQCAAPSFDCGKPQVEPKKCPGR
Chain of tPA (P00750 36-562, species assumed): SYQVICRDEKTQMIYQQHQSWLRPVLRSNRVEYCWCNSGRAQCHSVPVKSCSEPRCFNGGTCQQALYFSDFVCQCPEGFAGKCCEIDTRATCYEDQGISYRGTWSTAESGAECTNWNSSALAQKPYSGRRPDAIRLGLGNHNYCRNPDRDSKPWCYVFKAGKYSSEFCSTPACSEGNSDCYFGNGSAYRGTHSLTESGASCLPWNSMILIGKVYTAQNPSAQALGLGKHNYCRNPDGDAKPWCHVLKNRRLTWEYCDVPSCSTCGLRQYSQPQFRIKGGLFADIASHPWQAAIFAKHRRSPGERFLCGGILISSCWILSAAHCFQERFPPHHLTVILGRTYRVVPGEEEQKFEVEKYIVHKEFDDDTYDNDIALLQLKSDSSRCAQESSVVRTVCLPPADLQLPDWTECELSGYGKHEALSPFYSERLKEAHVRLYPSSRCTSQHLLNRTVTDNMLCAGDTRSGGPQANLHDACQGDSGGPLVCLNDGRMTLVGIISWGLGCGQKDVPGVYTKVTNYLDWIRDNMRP

Compound	IC50 (trypsin)	Cytoxicity (U87 glioma cells)	IC50 (plasmin [1]; [4])	IC50 (plasmin [1])	IC50 (tPA)	IC50 (plasmin [2])	concentration causing caspase-independent, non-apoptotic cell death [3]
NC(N)=NC(=O)c1ncc(NCC(=O)O)nc1N [Compound 1-H]	> 250 µM	Not cytotoxic					
N=C(N)NC(=O)c1nc(Cl)c(NCC(=O)O)nc1N [Compound 1]	> 250 µM	do not demonstrate glioma cytotoxicity; also recorded: Not cytotoxic					
N=C(N)c1ncc(NCC(=O)O)nc1N [Compound 2-H]	> 250 µM	Not cytotoxic					
N=C(N)c1nc(Cl)c(NCC(=O)O)nc1N [Compound 2]	> 250 µM	do not demonstrate glioma cytotoxicity; also recorded: Not cytotoxic	> 250 µM				
N/C(=N\O)c1nc(Cl)c(NCC(=O)OCc2ccccc2)nc1N [Compound 7]	> 250 µM	Not cytotoxic					
N/C(=N\O)c1ncc(NCC(=O)O)nc1N [Compound 8-H]	> 250 µM	Not cytotoxic		230 µM			
N/C(=N\O)c1nc(Cl)c(NCC(=O)O)nc1N [Compound 8]	> 250 µM	Not cytotoxic					
N=C(N)c1nc(Cl)c(NCC(=O)OCc2ccccc2)nc1N [Compound 11]	> 250 µM	cytotoxic and 50% cytotoxic at 250μM by 72h					
NC(=O)c1nc(Cl)c(NCC(=O)OCc2ccccc2)nc1N [Compound 12]	> 250 µM	Not cytotoxic	> 150 µM				
NC(N)=NC(=O)c1nc(Cl)c(NCC(=O)OCc2ccccc2)nc1N [Compound 14]	> 250 µM	cytotoxic and 50% cytotoxic at 100μM by 24h					
N=C(N)NC(=O)c1nc(Cl)c(N)nc1N [amiloride, 3,5 diamino-6-chloro-N-(diaminomethylene) pyrazinecarboximide]	> 250 µM	50% cytotoxic at 250μM by 24h			> 1000 µM	> 1000 µM	~ 200 μM
